Laboratory results as given in ChEMBL document CHEMBL1833961, “Homology modeling in tandem with 3D-QSAR analyses: a computational approach to depict the agonist binding site of the human CB2 receptor” (Eur J Med Chem, 2011).

How the values were obtained:
Format in all cases: cell-based
[1] = target: T1, Cannabinoid receptor 1 (Homo sapiens, UniProt P21554); assay: Displacement of [3H]-CP-55,940 from human CB1 receptor expressed in human HEK293 cells at 1 uM after 90 mins by radioligand assay
Method in brief: (§1)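 Percent displacement of [3H]-CP 55,940 (0.5 nM) from human recombinant CB1 in HEK-293 cell membranes (Bmax 2.5 pmol/mg protein), with a single inhibitor concentration of 1 or 10 µM. Incubation was 90 min at 30 °C, and nonspecific binding was defined with 10 uM WIN 55212-2.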

[2] = target: T2, Cannabinoid receptor 2 (Homo sapiens, UniProt P34972); assay: Displacement of [3H]-WIN 55,212-2 from human CB2 receptor expressed in human HEK293 cells after 90 mins by radioligand assay
T2 sequence (P34972 whole entry): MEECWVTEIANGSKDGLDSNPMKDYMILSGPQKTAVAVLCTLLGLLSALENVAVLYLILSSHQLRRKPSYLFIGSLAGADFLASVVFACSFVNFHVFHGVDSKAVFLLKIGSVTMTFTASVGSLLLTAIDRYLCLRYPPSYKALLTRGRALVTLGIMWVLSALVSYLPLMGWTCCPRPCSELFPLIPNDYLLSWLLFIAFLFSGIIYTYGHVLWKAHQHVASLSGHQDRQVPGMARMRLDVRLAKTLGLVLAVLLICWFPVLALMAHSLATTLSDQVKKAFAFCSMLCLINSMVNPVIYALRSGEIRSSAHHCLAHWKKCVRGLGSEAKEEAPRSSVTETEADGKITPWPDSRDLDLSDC

[3] = target: T2, Cannabinoid receptor 2; assay: Displacement of [3H]-WIN 55,212-2 from human CB2 receptor expressed in human HEK293 cells at 1 uM after 90 mins by radioligand assay
[4] = target: T1, Cannabinoid receptor 1; assay: Displacement of [3H]-CP-55,940 from human CB1 receptor expressed in human HEK293 cells after 90 mins by radioligand assay
Method in brief: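 Membranes from HEK-293 cells transfected with human recombinant CB1 (Bmax 2.5 pmol/mg protein) were incubated with 0.14 nM [3H]-CP-55,940 (Kd 0.18 nM) and increasing compound concentrations for 90 min at 30 °C. Nonspecific binding was defined with 10 uM WIN 55212-2. Ki was calculated from IC50 by Cheng–Prusoff.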

[5] = target: T2, Cannabinoid receptor 2; assay: Displacement of [3H]-WIN 55,212-2 from human CB2 receptor expressed in human HEK293 cells at 10 uM after 90 mins by radioligand assay
[6] = target: T1, Cannabinoid receptor 1; assay: Displacement of [3H]-CP-55,940 from human CB1 receptor expressed in human HEK293 cells at 10 uM after 90 mins by radioligand assay; method in brief: as §1

T1 sequence (P21554 whole entry): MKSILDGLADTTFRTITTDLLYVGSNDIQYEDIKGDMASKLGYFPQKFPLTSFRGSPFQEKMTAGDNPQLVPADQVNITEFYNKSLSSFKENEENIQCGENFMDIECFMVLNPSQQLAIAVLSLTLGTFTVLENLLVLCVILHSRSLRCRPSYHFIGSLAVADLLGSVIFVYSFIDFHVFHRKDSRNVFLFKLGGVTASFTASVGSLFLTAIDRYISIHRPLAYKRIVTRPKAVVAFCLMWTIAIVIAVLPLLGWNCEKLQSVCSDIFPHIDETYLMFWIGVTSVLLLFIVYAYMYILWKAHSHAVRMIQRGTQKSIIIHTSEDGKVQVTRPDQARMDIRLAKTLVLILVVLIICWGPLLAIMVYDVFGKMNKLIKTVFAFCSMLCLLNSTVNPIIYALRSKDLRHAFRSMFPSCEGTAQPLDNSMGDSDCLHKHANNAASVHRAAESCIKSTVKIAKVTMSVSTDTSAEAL

## N#C/C(=C\c1cn(CCN2CCOCC2)c2ccccc12)S(=O)(=O)c1ccccc1
[1]
  Activity: 85%
[2]
  IC50: 0.0401 µM
[2]; read-out: Ki
  Ki: 0.0102 µM
[3]
  Activity: 95.9%
[4]
  IC50: 0.155 µM
  Ki: 0.062 µM

## CCOC(=O)/C(=C/c1cn(CCN2CCOCC2)c2ccccc12)C(=O)c1ccccc1
[5]
  Activity: 66%
[2]
  IC50: 6.22 µM
[2]; read-out: Ki
  Ki: 1.58 µM
[6]
  Activity: 43.2%
[4]
  IC50: > 10 µM
  Ki: > 10 µM

## N#C/C(=C\c1cn(CCN2CCCCC2)c2ccccc12)S(=O)(=O)c1ccccc1
[5]
  Activity: 101%
[2]; read-out: Ki
  Ki: 0.0075 µM
[6]
  Activity: 83%

## CCOC(=O)/C(=C/c1cn(CCN2CCCCC2)c2ccccc12)C(=O)c1ccccc1
[5]
  Activity: 70.8%
[2]
  IC50: 5.48 µM
[2]; read-out: Ki
  Ki: 1.39 µM
[6]
  Activity: 25.1%
[4]
  IC50: > 10 µM
  Ki: > 10 µM

## CC1(C)C(C(=O)c2cn(CC3CCOCC3)c3c(CC4CCOCC4)c4c(cc23)OCO4)C1(C)C
[2]; read-out: pKi (converted)
  Ki: 0.00102 µM
